# NR3A LBD binder = binders of NR3A ligand-binding domain, primary screen, biophysical, differential scanning fluorimetry, uHTS | actives 2.5% (n = 340,000) | Tm shift relative to glycine control, % at 25 µM | AID 1259313, 2017 | NR3A LBD differential scanning fluorimetry, Tm shift; 0% = protein alone, 100% = glycine-bound protein;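 active = melting temperature shift of at least 10% of the positive control shift, at one fixed dose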
# FAS TE block = FAS thioesterase domain inhibitors, primary screen, biochemical, fluorescence intensity, uHTS | AID 602261, 2012 | inhibition, % at 15 µM | Fatty acid synthase (Homo sapiens), P49327 | recombinant FAS-TE, OMFH fluorogenic substrate, fluorescence endpoint | actives 0.67% (n = 360,000);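 active = compounds whose normalised, plate-corrected inhibition of enzyme fluorescence in the single-dose primary screen is 50% or more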;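 also: 0% = DMSO with enzyme and 100% = substrate without enzyme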
# Arr AP2 block = inhibitors of beta-arrestin/AP2 binding, primary screen, biochemical, GPCR trafficking, flow cytometry | FITC-arrestin peptide / GST-AP2 beads; AP2 beta2 appendage carries R879A mutation | inhibition, % at 10 µM | actives 0.31% (n = 340,000) | AID 504490, 2011;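 active = inhibition above a set limit, near 3 SD of compounds lacking own fluorescence, cut at about 54% in these data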;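 also: plate controls were DMSO wells for no effect and 5 µM unlabelled arrestin peptide for full effect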
#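 test system = AP2 appendage R879A on GSH beads | buffer or medium = PBS plus Tween 20 (0.05%) and BSA (0.1%) | incubation = 12 min plus 1 h, RT | detection = bead flow cytometry, FITC channel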
# SENP1 FRET inh = human SENP1 catalytic domain inhibitors, primary screen, biochemical, FRET, uHTS | inhibition, % at 10 µM | actives 0.21% (n = 360,000) | Sentrin-specific protease 1 (Homo sapiens), Q9P0U3 | recombinant SENP1 catalytic domain, CyPet-SUMO1-YPet FRET cleavage;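 active = inhibition at least 30% at 10 µM, raw YFP signal under a set limit, fluorescence ratio 0.5 to 1.5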;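 also: 0% = enzyme with DMSO and 100% = no enzyme wells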
# Target sequence (Q9P0U3 419-644 limits assumed): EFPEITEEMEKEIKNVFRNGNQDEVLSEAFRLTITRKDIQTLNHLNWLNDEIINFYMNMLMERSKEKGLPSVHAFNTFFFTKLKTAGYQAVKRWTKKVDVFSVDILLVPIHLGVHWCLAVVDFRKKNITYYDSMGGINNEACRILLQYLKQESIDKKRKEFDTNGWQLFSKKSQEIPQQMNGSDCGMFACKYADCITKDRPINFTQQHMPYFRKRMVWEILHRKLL
#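 Assay system – human recombinant His6-tagged SENP1 catalytic domain enzyme · Input – SENP1 enzyme, 20 pM final · Buffer or medium – Tris pH 8 buffer plus EDTA, NaCl, BME, BSA, NP40, catalase · Schedule – 50 min reaction at room temperature · Technique – FRET read of cyan and yellow fluorescence · Control set – no-enzyme wells low, DMSO-plus-enzyme wells high control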
# H9c2 protect = cardioprotection against H2O2-induced cell death, primary screen, uHTS, H9c2 cells, ATPLite luminescence | H9c2 cardiomyocytes, H2O2 injury protection, 2 h | protection from H2O2 cell death, % at 20 µM | actives 0.63% (n = 360,000);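 active = compounds giving at least 50% protection of heart cells from peroxide-induced death in the single-dose screen, raw or plate-pattern-corrected value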;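 also: 0% = DMSO wells with peroxide and 100% = DMSO wells without peroxide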
# iPSC survival up = enhancers of single-cell hiPSC survival, primary screen, ATPlite luminescence; 100% = ROCK inhibitor wells, 0% = DMSO; survival enhancement, % at 20 µM; actives 0.044% (n = 360,000); AID 602274, 2012; in the data active = survival enhancement above about 18%;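 also: cells exposed to compounds for 16 hours before the ATP read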
# * marks the source's active call; other numbers are inactive results; . = no result shown. A selection: hits, their analogues and other compounds. The true share with any hit is near 4%.
SMILES,NR3A LBD binder,FAS TE block,Arr AP2 block,SENP1 FRET inh,H9c2 protect,iPSC survival up
CCN(C(=O)COC(=O)c1c(-c2ccccc2)noc1C)c1c(N)n(Cc2ccccc2)c(=O)[nH]c1=O,14.5*,-6.8,6.5,-2.5,8.9,-0.1
O=C(O)/C(=C\c1cccc(F)c1)c1ccc(S(=O)(=O)N2CCCCC2)s1,0.8,-7.6,-2.6,-1.5,-1.2,-0.7
CCCCn1c(N)c(N(CCC(C)C)C(=O)c2c(CC)noc2C)c(=O)[nH]c1=O,.,1.1,.,-9.4,5.8,7.7
COc1ccc(CN2C[C@@H](CO)O[C@@H](n3cnc4c(NCCN(C)C)ncnc43)C2)cc1,.,-1.6,.,-1.0,0.3,-2.6
CCC(=O)N(c1nnc(SCC(=O)Nc2sccc2C(N)=O)s1)C1CC1,.,-4.5,.,-2.3,-0.9,2.6
CC(NC(=O)c1ccc(NS(C)(=O)=O)cc1)c1ccccc1 (stereo not drawn),-1.2,-3.0,6.3,-1.1,-2.2,1.8
CCCc1cc(C(=O)Nc2cccc(Cl)c2)no1,12.8*,13.7,-7.5,0.7,-15.8,-0.5
O=C(Nc1ccc(S(=O)(=O)N2CCCC2)cc1)Nc1ccc(F)cc1F,36.9*,4.2,22.8,2.3,-10.1,0.2
Cc1ccccc1N=C(c1ccccc1)C1C(=O)c2ccccc2C1=O,.,30.3,.,-1.4,1.9,0.2
CCOC(=O)/C(C#N)=C\c1ccc(O)c(OC)c1,-1.0,-7.2,5.3,-128.1,-4.4,-1.1
COc1ccc(-n2nc3c(N4CCC(C(=O)N5CCC(C)CC5)CC4)nnc(C)c3c2C)cc1,0.2,-69.1,-22.7,68.0*,-4.8,-0.4
Cc1ccccc1-c1cc2nc(NCc3ccc(N(C)C)cc3)n(C)c(=O)c2s1,.,17.0,.,1.1,-6.8,1.4
Cn1c(=O)c(NCCO)c2c3c(cccc31)C(=O)c1ccccc1-2,-386.0,-197.5,-2.0,-20.8,6.0,-0.3
COc1cc(C)c2sc3ccccc3c(=O)c2c1NCCN(C)C,.,-3.9,.,-42.1,-6.9,-5.4
O=C(c1ccc(OC2CCN(Cc3ccccc3C(F)(F)F)CC2)cc1)N1CCCCC1,18.8*,21.1,-11.9,-2.6,-10.1,0.2
O=C1N/C(=N\S(=O)(=O)c2ccccc2)S/C1=C\c1cc([N+](=O)[O-])ccc1O,14.0*,-5.0,17.9,26.5,2.1,2.3
COc1ccccc1CNC(=O)Nc1nnc([C@H]2C[C@H](O)[C@@H](CO)O2)s1,.,-8.1,.,0.0,1.3,-1.5
CCCCNc1c(-c2ccc(OC)c(Sc3ccc(OC)cc3)c2)nc2cnccn12,-14.5,28.4,21.3,-29.3,4.1,0.2
COc1cc(/C=C2/CCc3ccccc3C2=O)cc(OC)c1OC,-3.4,24.4,-5.4,4.9,-1.7,0.5
O=C(Nc1ccc(F)c(Cl)c1)c1cc(C2CCCN(C(=O)CCc3ccccc3)C2)on1 (stereo not drawn),.,15.4,.,0.2,1.1,0.0
O=C(COC(=O)/C=C/c1cc(Br)ccc1F)Nc1ccc2[nH]c(=O)[nH]c2c1,10.1*,-11.4,1.2,-18.0,3.8,0.0
CCOc1c(Br)cc(C(=O)Nc2cccc(S(=O)(=O)N3CCOCC3)c2)cc1OC,.,21.7,.,2.1,-5.5,-2.1
Clc1cccc(-c2nc3nc4ccccc4nc3n2Cc2ccccc2)c1,11.6*,19.0,-0.4,-43.4,13.5,2.8
Cc1cn([C@H]2C[C@H](O)[C@@H](CNCc3ccc(F)c(N4CCOCC4)c3)O2)c(=O)[nH]c1=O,.,-7.3,.,-0.2,-5.2,3.7
COc1ccc(CN2CCC(n3nccc3NC(=O)C3CC3)CC2)cc1O,14.1*,-9.1,-3.1,1.5,-3.6,0.3
SMILES,NR3A LBD binder,FAS TE block,Arr AP2 block,SENP1 FRET inh,H9c2 protect,iPSC survival up
C=CCn1cnc2c(c1=O)c1nc3ccccc3nc1n2/N=C/c1cc(OC)c(OC)c(OC)c1,-2.8,13.3,-12.3,-5.4,64.9*,-0.9
Cc1cc(S(=O)(=O)N(Cc2ccc3c(c2)OCO3)CC2CCCO2)ccc1-n1cnnn1 (stereo not drawn),21.2*,10.2,-1.2,3.0,4.0,-2.6
Cc1ccc(S(=O)(=O)N2C[C@@H]3[C@H]4CC[C@H](C4)[C@@H]3[C@@H](C)[C@H]2c2ccco2)cc1,2.1,11.4,4.9,1.1,-24.4,1.7
COc1cc(C(=S)N2CCCC2)ccc1OS(=O)(=O)c1ccc(NC(C)=O)cc1,20.2*,37.0,11.9,3.0,-12.9,-1.8
Cc1ccc(NC(=O)Cn2nnc(C(=O)NCc3cccs3)c2N)cc1F,32.4*,-4.2,7.0,-0.3,-6.3,-0.6
COc1cc(OC)cc(-c2cc3nc(C)c(CCC(=O)Nc4nc(C)cs4)c(C)n3n2)c1,1.7,1.6,-6.1,3.2,63.7*,0.1
N#Cc1cccc(C(=O)C(=O)N2CCN(C(=O)OCc3ccccc3)CC2)c1,.,.,.,0.2,.,.
CC(C)Sc1nc2c(c(=O)[nH]c(=O)n2C)n1CC(O)COc1ccccc1 (stereo not drawn),0.0,4.9,11.5,-2.2,2.1,4.0
C=CCNc1nc(-c2ccccn2)nnc1-c1ccccc1,0.0,-8.6,22.3,-0.1,73.0*,-0.9
CC(C)c1ccc(NC(=O)Cn2nnc(C(=O)NCc3ccco3)c2N)cc1,11.9*,0.4,-2.1,0.4,-9.3,-0.6
O=C(/C=C/c1ccccc1)Nc1cccc(C(=O)NCCc2ccccc2)c1,17.5*,7.8,-7.1,0.8,17.8,-1.3
Cc1cc(C)nc(NS(=O)(=O)c2ccc(NC(=O)Nc3ccccc3F)cc2)n1,11.3*,-1.2,-7.3,-1.3,-3.3,-0.3
O=C1C2=C(NC(=S)NC2c2ccc(Cl)cc2)NC(c2ccc(Cl)cc2)N1c1ccc(Cl)cc1 (stereo not drawn),21.9*,-99.9,15.6,0.6,-33.7,1.7
CCOc1ccc(C(=O)Nc2cc(NC(=O)c3ccc(OCC)c(Cl)c3)cc(C(=O)O)c2)cc1Cl,22.7*,18.2,-4.9,-1.1,5.5,-2.0
Nc1c(S(=O)(=O)c2ccccc2)c2nc3ccccc3nc2n1/N=C/c1cccc(O)c1,25.2*,25.1,4.1,-3.6,-35.6,1.4
CC(=O)c1ccc(NC(=O)Nc2cccc(Cl)c2)cc1,35.2*,9.1,16.8,-0.1,-26.5,-3.5
COc1ccc(N2CCN(c3cc(C(=O)Nc4cc(OC)c(OC)c(OC)c4)ncn3)CC2)cc1OC,.,3.9,.,-2.7,25.1,5.2
Cc1nn(-c2ccccc2)c(C)c1C(=O)OCC(=O)N1c2ccccc2NC(=O)C1(C)C,-0.1,-1.8,-53.2,-0.8,99.2*,3.2
CC(=O)Nc1ccc(NC(=O)c2ccco2)cc1,-6.0,-5.2,-4.9,-1.6,-3.0,-1.2

# Assay outcomes: PubChem BioAssay, several laboratories
